Reference: ChEMBL document CHEMBL4513216, “Probing the Open Global Health Chemical Diversity Library for Multistage-Active Starting Points for Next-Generation Antimalarials” (ACS Infect Dis, 2020)

Assay: Toxicity liver stage against HepG2, at 10uM
Type: cell-based
Set-up: test concentration 10 uM, cell line HepG2-A16-CD81EGFP
Conditions: human, HepG2-A16-CD81EGFP cells; read-out: INHIBITION
Procedure, shortened: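 Uninfected HepG2-A16-CD81EGFP cells, 3 × 10^3 per well, 1536-well, plated on prespotted compound at 10 μM final, parasite-free screening media added to match infected plates; puromycin 10 μM positive, DMSO 0.5% negative; run in parallel with 48 h PbLuc assay at 37 °C, 5% CO2; viability by CellTiter-Glo luminescence, normalized to controls.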

| Structure (SMILES) | cytotoxicity at 10 µM |
| --- | --- |
| Cc1cc2ncn(C(=O)N3CCCCC3)c2cc1C | 10.3% |
| O=C1CO[C@H](c2ccc(NS(=O)(=O)c3ccccc3)cc2)[C@@H](CO)N1 | 2.17% |
| c1cnc2c(c1)nc1n2[C@@H](CNC2CCOCC2)COC1 | -4.8% |
| c1cn2c(n1)CO[C@@H](CNCc1ccc3c(c1)OCO3)C2 | 2% |
| CC(=O)N1C[C@@H](F)[C@@H](OCc2nc3ccccc3o2)C1 | -1.34% |
| O=C(O)Cn1ccc(=O)c2ccccc21 | -9.24% |
| CSCCC(Nc1nc(C)cc(C)n1)C(=O)NC1CC1 (stereo unspecified) | -15.3% |
| O=C(NCCc1ccccn1)c1n[nH]c2c1CCC2 | -3.81% |
| CC(C)CNC(=O)N1C[C@@H]2CCCN[C@@H]2C1 | 5% |
| CC(=O)N1CCC2(C1)CN(S(=O)(=O)c1ccccc1)C2 | 3.82% |
| COCC1CN(CC2CCOCC2)Cc2cn(CC3CCCC3)nc21 (stereo unspecified) | 5.19% |
| Cc1ncnc2c1CCN(C(=O)c1ccoc1)CC2 | 6.73% |
| COC(=O)COc1nc(CC(C)C)c2c(c1C#N)CCCC2 | 21.5% |
| Cc1sc(NC(=O)CN(C)S(C)(=O)=O)c(C#N)c1C | 4.7% |
| CC1CCN(C(=O)c2ccn(COc3ccccc3)n2)CC1 | -0.107% |
| CN(C)C(=O)CNC(=O)CCn1ncc2c(Cl)cccc21 | -4.84% |
| CS(=O)(=O)c1cnc(N2CCCC2)nc1C1CCN(C(=O)C2CC2)CC1 | 1.45% |
| O=C(c1cscn1)N1CCc2[nH]nc(Nc3ccccc3)c2C1 | 7.82% |
| CC(C)(NC(=O)Cc1ccccc1F)C(=O)O | 3.13% |
| CC(C)c1nc(O)c2nnn(C[C@@H]3CCCN(Cc4ccsc4)C3)c2n1 | -4.6% |
| CC(C)NC(=O)C1CCc2nnc(C(C)(C)C)n21 (stereo unspecified) | 2.74% |
| Cc1cc(C)c(CNC(=O)NC2CCN(C(=O)C(C)C)CC2)c(C)c1 | 9.46% |
| Cc1cccc(NC(=O)N2CCC(CO)(Nc3ccccc3)CC2)c1 | 0.045% |

| Structure (SMILES) | cytotoxicity at 10 µM |
| --- | --- |
| CC(C)(CO)N1CCN(S(=O)(=O)CCCF)CC1 | -4.3% |
| CC(C#N)CNC(=O)Nc1ccc(Br)cc1 (stereo unspecified) | 1.44% |
| CCOc1ccc(NCc2cnc(N3CCN(C)CC3)nc2)cn1 | -0.512% |
| O=C(NCCN1CCCCCC1=O)Nc1cccnc1-n1cccn1 | -1.73% |
| CCC(NC(=O)c1ccc(COC)o1)c1nc(C(F)(F)F)cs1 (stereo unspecified) | 2.91% |
| CNC(=O)CN1CCC(CN(C)Cc2ccc(C)cc2C)CC1 | 4% |
| CSCC(=O)N1CCOC(c2nc(C(C)C)n[nH]2)C1 (stereo unspecified) | -4.99% |
| COc1cc2nc(C)sc2cc1NC(=O)C(C)NC(N)=O (stereo unspecified) | -9.93% |
| COC(=O)CCN(CC1CCCO1)C(=O)CCc1ccc(OC)cc1 (stereo unspecified) | 7.39% |
| Cc1ccccc1C(NC(=O)NCC1(O)CCC1)C1CC1 (stereo unspecified) | -3.03% |
| COc1cccc(-c2cnc(CNC(C)(C)c3nc(C)cs3)o2)c1 | 11.4% |
| CC(=O)NC1(C(=O)N2CCCN(c3cccnn3)CC2)CCCCC1 | 8.15% |
| CC(C)(C)OC(=O)NCCNC(=O)c1ccc2cc[nH]c2c1 | -0.224% |
| CCNC(=O)NCc1cccc(N2CC=CC2)c1 | 5.03% |
| Cc1cnn(CC2CCCN2c2ccc(C#N)cn2)c1 (stereo unspecified) | 14% |
| Cc1nc(CN2CCN(C(=O)C(C(C)C)n3cncn3)CC2)cs1 (stereo unspecified) | -1.29% |
| COc1ccc(OCCN(C)C(=O)c2ccc(OC)cc2O)cc1 | -143% |
| O=S(=O)(Nc1cn[nH]c1)c1ccc(Br)c(F)c1 | 0.462% |
| NC(=O)CCN1C(=O)CC(Cc2ccc(F)cc2)C1=O (stereo unspecified) | -4.89% |
| N#CC(NC(=O)CCC(=O)NC1CCCC1)c1ccc(F)cc1F (stereo unspecified) | 6.75% |
| OCC(O)CSCc1ccc(F)cc1Cl (stereo unspecified) | -138% |
| Cc1cnn(-c2ccc(C(=O)N3CCN(C)CC3C)cc2)c1 (stereo unspecified) | 5.16% |
| CCCc1nc(CNC2(c3nccs3)CCCC2)cs1 | 2.63% |

| Structure (SMILES) | cytotoxicity at 10 µM |
| --- | --- |
| CN(Cc1nnc(-c2cccs2)o1)C(C(N)=O)c1cccc(F)c1 (stereo unspecified) | 13.7% |
| CC(C)C1CN(C(=O)Nc2cnn(CC(F)F)c2)CCO1 (stereo unspecified) | 8.52% |
| O=S(=O)(CC1CCCO1)Nc1cc(Cl)ccc1-n1cccn1 (stereo unspecified) | 3.55% |
| CC(C)(C)C(=O)NCCC(=O)NS(=O)(=O)c1ccc2c(c1)OCCO2 | -3.81% |
| Cc1ccccc1CS(=O)(=O)CC(=O)NCc1ccccc1F | -6% |
| O=C(CC1CN(Cc2ccccc2)CCO1)NC1CCCC1 (stereo unspecified) | -0.394% |
| O=C1CCCCN1CCc1nc(C2(c3ccc(F)cc3)CCOC2)no1 (stereo unspecified) | 3.82% |
| COc1cccc(-c2cc(C(=O)NCCCC(F)(F)F)[nH]n2)c1 | -13.9% |
| CC(=O)NCCNC(=O)C(c1ccccc1C)N(C)C (stereo unspecified) | 10.6% |
| CC(C)N(CCO)C(=O)c1cc(COc2ccc3c(c2)CCCC3)on1 | -135% |
| COc1ccc(C(=O)N2C[C@@H](O)[C@H](NCCc3ncccc3C)C2)cc1 | -3.71% |
| CC[C@@]1(O)CCN(C(=O)c2cccc3cc(C)oc23)C[C@H]1O | 4.62% |
| CC(C)CN(Cc1ccc(C(F)(F)F)nc1)Cc1cnn(C)c1 | 1.42% |
| O=C(CCCN1CCCCC1)N1CCN(C(=O)c2nc[nH]n2)CC1 | 7.81% |
| CCCc1cnc(C)nc1N1CCC(Cn2cc(CN(C)C)nn2)CC1 | -4.4% |
| O=C(c1ccccc1-c1nnn[nH]1)N1CCOC(C(F)(F)F)C1 (stereo unspecified) | -1.67% |
| O=C(O)CCc1cc2n(n1)CCN(Cc1ccc3[nH]ccc3c1)C2 | -2.32% |
| COc1nc2c(cc1C(=O)NCCc1nc3ccccc3s1)CCC2 | 5.79% |
| Cc1cc(C)n2nc(C(=O)N[C@H]3C[C@H]4CN(C)CCN4C3)cc2n1 | -0.671% |
| C[C@H](N)C(=O)N1CCC(c2[nH]ncc2-c2ccccc2)CC1 | 2.4% |
| Cc1cccc(C(=O)N2CCN(S(C)(=O)=O)[C@@H]3CS(=O)(=O)C[C@@H]32)n1 | 4.01% |
| COc1cccn(Cc2nnc(-c3cccnc3)o2)c1=O | 7.99% |
| CCN(Cc1cnn(C)c1)C[C@H]1CC[C@@H](Cc2cccc(C#N)c2)O1 | 0.194% |

| Structure (SMILES) | cytotoxicity at 10 µM |
| --- | --- |
| O=C(NCCc1ccncc1)c1cccc(S(=O)(=O)N[C@@H]2CCNC2)c1 | 4.93% |
| COc1ccccc1NC(=O)c1cc2c([nH]c1=O)CCCC2=O | -4.14% |
| Cc1cc(CNC(=O)NCc2cccs2)no1 | -1.87% |
| CN(Cc1ccco1)C(=O)C1CSCN1C(=O)C1CCC1 (stereo unspecified) | -13.2% |
| COCCCNC(=O)CN(C)C(=O)c1cc(Cl)ccc1O | -1.84% |
| CC(C)c1nc(CN2CCOC(Cn3cncn3)C2)no1 (stereo unspecified) | 1.01% |
| CC(=O)N(Cc1noc(C2CC2)n1)C1CCN(Cc2cc(C)on2)C1 (stereo unspecified) | -6.08% |
| COc1cc(CNC(=O)N(Cc2ccc(F)cc2F)C2CC2)ccn1 | -9.17% |
| CCCN(C)CCC(=O)N1CCCC1Cn1cccn1 (stereo unspecified) | -16.9% |
| CC(NC(=O)N1CCN(c2nccs2)CC1)c1nncn1C (stereo unspecified) | -13.1% |
| Cc1cnn(CCNCc2ccccc2OCc2ccncc2)c1 | -16.1% |
| Cc1cnn(CCNCc2ccccc2OCc2ccccn2)c1 | 3.03% |
| Cc1ccc(F)c(C(=O)N2CCC(Nc3ccc(C)nn3)CC2)c1 | -3.78% |
| Cc1cnn(C2CCCN(C(=O)c3ccnc(-n4cncn4)c3)C2)c1 (stereo unspecified) | -0.565% |
| CCN(CCNC(=O)c1cccc(C)c1C)C1CC1 | 3.43% |
| Cc1noc(C(C)C)c1C(=O)NCCCN1CCCCCC1=O | 1.91% |
| CCCc1noc(CN2CCC(N(C)Cc3nnc(C4CC4)o3)C2)n1 (stereo unspecified) | -0.775% |
| O=C(NCCc1ccn(-c2ccccc2)n1)N1CCCC(O)C1 (stereo unspecified) | -41.8% |
| CCOc1ccccc1OC1CCN(C(=O)c2ccc(=O)[nH]n2)CC1 | -8.7% |
| Cc1cc(C(=O)N2CCc3nnc(N)cc3C2)c(C)n1C1CC1 | -3.71% |
| COc1c(CNCc2ccc(CN(C)C)cc2)c(C)nn1C | 3.87% |
| CC(CN1CCOCC1)n1cncc1-c1ccc2c(c1)CCCN2C (stereo unspecified) | 12.3% |
| CC(C)CN1CCC2(CCCNC2)C1=O (stereo unspecified) | -0.184% |

| Structure (SMILES) | cytotoxicity at 10 µM |
| --- | --- |
| CCOc1ccc(CN[C@@H]2COC[C@H]2c2ccc(F)cc2)cc1 | 17.1% |
| O=C(CN1CCCCC1)N1CCC(c2cc(=O)n3c(n2)CCCCC3)C1 (stereo unspecified) | -32.5% |
| O=S(=O)(NC[C@]12COC[C@H]1CN(c1ncc(F)cn1)C2)C1CC1 | -128% |
| Cc1ccoc1C(=O)N1CCc2ccc(=O)n(CCN(C)C)c2CC1 | 1.41% |
| Cc1ccc(C(=O)N2CCC3(CC2)NC(=O)CC3c2ccccc2)cn1 (stereo unspecified) | -2.47% |
| Cn1cc(C2CC(=O)NC23CCN(Cc2ccncc2)CC3)cn1 (stereo unspecified) | 13.2% |
| Cc1cnc(N2CC[C@@H]3CN(Cc4ccncc4)CCO[C@@H]3C2)nc1 | 3.23% |
| CNCC(=O)N1CCCC1c1n[nH]cc1-c1ccccc1F (stereo unspecified) | -0.136% |
| c1cnc(N2CCO[C@H]3CN(Cc4cc[nH]n4)C[C@H]32)cn1 | 9.07% |
| CNC(=O)C1CNCCN1C(=O)c1ccc(C(F)(F)F)nc1C (stereo unspecified) | -4.7% |
| O=C(c1nc2c(o1)CN(CC1CCC1)C2)N1CCCC1 | -131% |
| CNC(=O)[C@H]1C[C@@H]2CN(S(=O)(=O)Cc3ccccc3)C[C@@H]2N1C | -5.06% |
| COc1c(CNC2CCc3c(F)cccc32)c(C)nn1C (stereo unspecified) | 0.665% |
| CN(C)C(=O)N[C@@H]1CN(Cc2ccc3c(c2)OCO3)[C@@H]2CCCO[C@@H]21 | -6.93% |
| O=C(C1CC1)N1CC2(CCN(CC3CC3)CC2)c2cc(F)ccc21 | 0.64% |
| COCCN1C[C@@H]2CCCO[C@@H]2[C@H](N(C)Cc2ccco2)C1 | -0.388% |
| Cc1cccc(CN2CC3(CCN(Cc4ccco4)CC3)OCC2=O)n1 | 8.1% |
| CNc1nc2cn(CCc3ccc(Cl)cc3)c(=O)c-2c[nH]1 | 5.2% |
| Cc1nnsc1CN1C[C@@H]2CC[C@H]1CN(Cc1ccccn1)C2 | -3.56% |
